Measured values as given in ChEMBL document CHEMBL1133762, “Aureobasidins: structure-activity relationships for the inhibition of the human MDR1 P-glycoprotein ABC-transporter” (J Med Chem, 2000).
≈ marks a conversion by molar mass, not a printed value.

What was measured:
[1] = biological target: T1, ATP-dependent translocase ABCB1 (Homo sapiens, UniProt P08183); assay: (§1) Human MDR1 Pgp inhibitory activity by using standard calcein-AM efflux method with the human leukemia CEM cells.; assay type: cell-based, CCRF-CEM
T1 sequence (P08183 whole entry): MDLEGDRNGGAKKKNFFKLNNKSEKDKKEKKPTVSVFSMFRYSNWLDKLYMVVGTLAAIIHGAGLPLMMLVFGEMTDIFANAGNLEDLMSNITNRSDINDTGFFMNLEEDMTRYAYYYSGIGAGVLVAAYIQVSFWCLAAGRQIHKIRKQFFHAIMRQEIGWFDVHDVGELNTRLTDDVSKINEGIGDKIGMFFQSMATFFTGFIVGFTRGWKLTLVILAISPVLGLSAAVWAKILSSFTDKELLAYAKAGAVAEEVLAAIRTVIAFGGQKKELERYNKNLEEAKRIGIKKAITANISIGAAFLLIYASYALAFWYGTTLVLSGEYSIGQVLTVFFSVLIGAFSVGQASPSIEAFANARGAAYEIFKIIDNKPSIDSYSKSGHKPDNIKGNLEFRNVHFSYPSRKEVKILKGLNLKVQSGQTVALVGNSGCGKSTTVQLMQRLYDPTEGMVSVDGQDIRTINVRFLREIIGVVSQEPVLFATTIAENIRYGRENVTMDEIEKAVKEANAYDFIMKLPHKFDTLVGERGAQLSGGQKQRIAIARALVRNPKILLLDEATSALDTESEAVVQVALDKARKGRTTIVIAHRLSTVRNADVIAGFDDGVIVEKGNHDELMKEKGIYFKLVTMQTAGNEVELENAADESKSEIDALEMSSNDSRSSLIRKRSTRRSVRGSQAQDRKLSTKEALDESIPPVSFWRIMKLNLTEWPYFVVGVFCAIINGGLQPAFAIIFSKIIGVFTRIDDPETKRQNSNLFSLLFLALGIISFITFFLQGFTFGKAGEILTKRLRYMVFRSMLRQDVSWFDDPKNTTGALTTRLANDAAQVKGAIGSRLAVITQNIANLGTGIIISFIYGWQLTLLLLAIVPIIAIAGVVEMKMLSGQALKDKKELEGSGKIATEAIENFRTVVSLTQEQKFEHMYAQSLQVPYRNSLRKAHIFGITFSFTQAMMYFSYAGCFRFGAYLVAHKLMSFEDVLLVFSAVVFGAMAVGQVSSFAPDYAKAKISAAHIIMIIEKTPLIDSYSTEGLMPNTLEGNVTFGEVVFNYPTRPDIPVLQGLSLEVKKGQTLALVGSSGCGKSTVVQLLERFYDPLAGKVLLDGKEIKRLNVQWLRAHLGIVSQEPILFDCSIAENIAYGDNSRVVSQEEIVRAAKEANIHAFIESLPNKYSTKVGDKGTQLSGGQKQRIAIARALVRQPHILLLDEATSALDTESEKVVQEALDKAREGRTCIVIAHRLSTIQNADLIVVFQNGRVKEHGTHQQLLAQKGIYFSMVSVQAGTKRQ

[2] = biological target: P-glycoprotein (ABCB1, MDR1) (Homo sapiens, UniProt P08183); assay: as §1; assay type: cell-based, CCRF-CEM; settings: probe calcein-AM; for IC50: human, human leukemia CEM cells
Chain of P-glycoprotein (ABCB1, MDR1) (P08183 whole entry): as above

Saccharomyces cerevisiae [3] = assay: Minimum growth-inhibitory concentration against Saccharomyces cerevisiae ATCC 9763 by agar dilution method by the suspension of a fungi containing ~5 x 10e (7) cells/mL.; assay type: functional
In short: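 Agar dilution on Sabouraud–dextrose agar plates with graded compound concentrations. A loopful of yeast suspension (about 5 × 10⁷ cells/mL) was streaked on the surface. Plates were incubated at 30 °C for 3 days. MIC is the lowest concentration with no detectable growth.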

[4] = biological target: T1, ATP-dependent translocase ABCB1; assay: Direct comparison of the antifungal activities with the relative Pgp-inhibitory potencies, calculated by comparing ug/mL IC50(or IC20).; assay type: functional
Saccharomyces cerevisiae [5] = assay: Relative antifungal activity (against Saccharomyces cerevisiae) compared to AbA

CC[C@H](C)[C@@H]1NC(=O)[C@@H]2CCCN2C(=O)[C@H](Cc2ccccc2)N(C)C(=O)[C@H](Cc2ccccc2)NC(=O)[C@H](C(C)C)N(C)C(=O)[C@@H]([C@@H](C)CC)OC(=O)C(C(C)(C)O)N(C)C(=O)[C@H](CC(C)C)NC(=O)[C@H](C(C)C)N(C)C1=O (stereo not given in full)
IC50 [1]: 360 nM | IC20 [2]: 100 nM

CC[C@H](C)[C@@H]1NC(=O)[C@@H]2CCCN2C(=O)[C@H](Cc2ccccc2)N(C)C(=O)[C@H](Cc2ccccc2)NC(=O)[C@H](C(C)C)N(C)C(=O)[C@@H]([C@@H](C)CC)OC(=O)[C@@H](C(C)(C)O)N(C)C(=O)[C@H](CC(C)C)NC(=O)[C@H](C(C)C)N(C)C1=O
IC50 [2]: 390 nM | IC20 [2]: 100 nM | MIC (Saccharomyces cerevisiae [3]): > 25 µg/mL

CC[C@@H](C)[C@@H]1NC(=O)[C@@H]2CCCN2C(=O)[C@H](Cc2ccccc2)N(C)C(=O)[C@H](Cc2ccccc2)NC(=O)[C@H](C(C)C)N(C)C(=O)[C@@H]([C@@H](C)CC)OC(=O)C(=C(C)C)N(C)C(=O)[C@H](CC(C)C)NC(=O)[C@H](C(C)C)N(C)C1=O [listing 1 of 2 here]
IC50 [2]: 180 nM | IC20 [2]: 60 nM | Pgp AbA/analogue ratio [4]: 12.5 | antifungal AbA/analogue ratio (Saccharomyces cerevisiae [5]): < 0.016

CC[C@@H](C)[C@@H]1NC(=O)[C@@H]2CCCN2C(=O)[C@H](Cc2ccccc2)N(C)C(=O)[C@H](Cc2ccccc2)NC(=O)[C@H](C(C)C)N(C)C(=O)[C@@H]([C@@H](C)CC)OC(=O)C(=C(C)C)N(C)C(=O)[C@H](CC(C)C)NC(=O)[C@H](C(C)C)N(C)C1=O [listing 2 of 2 here]
MIC (Saccharomyces cerevisiae [3]): > 25 µg/mL

CC[C@@H](C)[C@@H]1NC(=O)[C@@H]2CCCN2C(=O)[C@H](Cc2ccccc2)N(C)C(=O)[C@H](Cc2ccccc2)NC(=O)[C@H](C(C)C)N(C)C(=O)[C@@H]([C@@H](C)CC)OC(=O)CN(C)C(=O)[C@H](CC(C)C)NC(=O)[C@H](C(C)C)N(C)C1=O
IC50 [2]: 890 nM | IC20 [2]: 310 nM | Pgp AbA/analogue ratio [4]: 2.7

CC[C@H](C)[C@@H]1NC(=O)[C@@H]2CCCN2C(=O)[C@H](Cc2ccccc2)N(C)C(=O)[C@H](Cc2ccccc2)NC(=O)[C@H](C(C)C)N(C)C(=O)[C@@H]([C@@H](C)CC)OC(=O)[C@H](C(C)(C)O)N(C)C(=O)[C@H](CC(C)C)NC(=O)[C@H](C(C)C)N(C)C1=O
IC50 [2]: 2270 nM | IC20 [2]: 680 nM | MIC (Saccharomyces cerevisiae [3]): 0.4 µg/mL (≈ 0.363 µM)

CC[C@@H](C)[C@@H]1NC(=O)[C@@H]2CCCN2C(=O)[C@H](Cc2ccccc2)N(C)C(=O)[C@H](Cc2ccccc2)NC(=O)[C@H](C(C)C)N(C)C(=O)[C@@H](C(C)C)OC(=O)[C@H](C(C)(C)O)N(C)C(=O)[C@H](CC(C)C)NC(=O)[C@H](C(C)C)N(C)C1=O
MIC (Saccharomyces cerevisiae [3]): 0.4 µg/mL (≈ 0.368 µM)

CC[C@@H](C)[C@@H]1NC(=O)CCCCCCCNC(=O)[C@H](C(C)C)N(C)C(=O)[C@@H]([C@@H](C)CC)OC(=O)[C@H](C(C)(C)O)N(C)C(=O)[C@H](CC(C)C)NC(=O)[C@H](C(C)C)N(C)C1=O [listing 1 of 2 here]
IC50 [2]: 7420 nM | IC20 [2]: 2630 nM | Pgp AbA/analogue ratio [4]: 0.4 | antifungal AbA/analogue ratio (Saccharomyces cerevisiae [5]): < 0.016

CC[C@@H](C)[C@@H]1NC(=O)CCCCCCCNC(=O)[C@H](C(C)C)N(C)C(=O)[C@@H]([C@@H](C)CC)OC(=O)[C@H](C(C)(C)O)N(C)C(=O)[C@H](CC(C)C)NC(=O)[C@H](C(C)C)N(C)C1=O [listing 2 of 2 here]
MIC (Saccharomyces cerevisiae [3]): > 25 µg/mL

CC[C@H](C)[C@@H]1NC(=O)[C@@H]2CCCN2C(=O)[C@@H](Cc2ccccc2)N(C)C(=O)[C@H](Cc2ccccc2)NC(=O)[C@H](C(C)C)N(C)C(=O)[C@@H]([C@@H](C)CC)OC(=O)[C@H](C(C)(C)O)N(C)C(=O)[C@H](CC(C)C)NC(=O)[C@H](C(C)C)N(C)C1=O
IC50 [1]: 2730 nM | IC20 [2]: 910 nM | MIC (Saccharomyces cerevisiae [3]): 0.2 µg/mL (≈ 0.182 µM)

CC[C@H](C)[C@@H]1NC(=O)[C@@H]2CCCN2C(=O)[C@H](Cc2ccccc2)N(C)C(=O)[C@H](Cc2ccccc2)NC(=O)[C@H](C(C)C)N(C)C(=O)[C@@H]([C@@H](C)CC)OC(=O)[C@H](C(C)(C)O)N(C)C(=O)[C@H](CC(C)C)NC(=O)[C@@H](C(C)C)N(C)C1=O
IC50 [1]: > 2730 nM | IC20 [2]: 1800 nM | MIC (Saccharomyces cerevisiae [3]): > 25 µg/mL

CC[C@@H](C)[C@@H]1NC(=O)[C@@H]2CCCN2C(=O)[C@H](Cc2ccccc2)N(C)C(=O)[C@H](Cc2ccccc2)NC(=O)[C@H](C(C)C)N(C)C(=O)[C@@H]([C@@H](C)CC)OC(=O)[C@H](C(C)(C)O)N(C)C(=O)[C@H](CC(C)C)NC(=O)C(C(C)C)OC1=O (stereo not given in full) [listing 1 of 2 here]
IC50 [2]: 1660 nM | IC20 [2]: 460 nM | Pgp AbA/analogue ratio [4]: 1.4 | antifungal AbA/analogue ratio (Saccharomyces cerevisiae [5]): < 0.016

CC[C@@H](C)[C@@H]1NC(=O)[C@@H]2CCCN2C(=O)[C@H](Cc2ccccc2)N(C)C(=O)[C@H](Cc2ccccc2)NC(=O)[C@H](C(C)C)N(C)C(=O)[C@@H]([C@@H](C)CC)OC(=O)[C@H](C(C)(C)O)N(C)C(=O)[C@H](CC(C)C)NC(=O)C(C(C)C)OC1=O (stereo not given in full) [listing 2 of 2 here]
MIC (Saccharomyces cerevisiae [3]): > 25 µg/mL

CC[C@@H](C)[C@@H]1NC(=O)[C@@H]2CCCN2C(=O)[C@H](Cc2ccccc2)N(C)C(=O)[C@H](C2CCCCC2)NC(=O)[C@H](C(C)C)N(C)C(=O)[C@@H]([C@@H](C)CC)OC(=O)[C@H](C(C)(C)O)N(C)C(=O)[C@H](CC(C)C)NC(=O)[C@H](C(C)C)N(C)C1=O [listing 1 of 2 here]
IC50 [2]: 5880 nM | IC20 [2]: 1450 nM | Pgp AbA/analogue ratio [4]: 0.5 | antifungal AbA/analogue ratio (Saccharomyces cerevisiae [5]): 0.25

CC[C@@H](C)[C@@H]1NC(=O)[C@@H]2CCCN2C(=O)[C@H](Cc2ccccc2)N(C)C(=O)[C@H](C2CCCCC2)NC(=O)[C@H](C(C)C)N(C)C(=O)[C@@H]([C@@H](C)CC)OC(=O)[C@H](C(C)(C)O)N(C)C(=O)[C@H](CC(C)C)NC(=O)[C@H](C(C)C)N(C)C1=O [listing 2 of 2 here]
MIC (Saccharomyces cerevisiae [3]): 1.6 µg/mL (≈ 1.46 µM)

CC[C@@H](C)[C@@H]1NC(=O)[C@@H]2CCCN2C(=O)[C@H]([C@H](O)c2ccccc2)N(C)C(=O)[C@H](Cc2ccccc2)NC(=O)[C@H](C(C)C)N(C)C(=O)[C@@H]([C@@H](C)CC)OC(=O)[C@H](C(C)C)N(C)C(=O)[C@H](CC(C)C)NC(=O)[C@H](C(C)C)N(C)C1=O [listing 1 of 2 here]
IC50 [2]: 1360 nM | IC20 [2]: 460 nM | Pgp AbA/analogue ratio [4]: 1.7 | antifungal AbA/analogue ratio (Saccharomyces cerevisiae [5]): 0.25

CC[C@@H](C)[C@@H]1NC(=O)[C@@H]2CCCN2C(=O)[C@H]([C@H](O)c2ccccc2)N(C)C(=O)[C@H](Cc2ccccc2)NC(=O)[C@H](C(C)C)N(C)C(=O)[C@@H]([C@@H](C)CC)OC(=O)[C@H](C(C)C)N(C)C(=O)[C@H](CC(C)C)NC(=O)[C@H](C(C)C)N(C)C1=O [listing 2 of 2 here]
MIC (Saccharomyces cerevisiae [3]): 1.7 µg/mL (≈ 1.54 µM)

CC[C@@H](C)[C@@H]1NC(=O)[C@@H]2CCCN2C(=O)[C@H](Cc2ccccc2)N(C)C(=O)[C@H](Cc2ccccc2)NC(=O)[C@H](C(C)C)N(C)C(=O)[C@@H]([C@@H](C)CC)OC(=O)[C@]2(OC2(C)C)N(C)C(=O)[C@H](CC(C)C)NC(=O)[C@H](C(C)C)N(C)C1=O
IC50 [2]: 1550 nM | IC20 [2]: 460 nM

CC[C@@H](C)[C@@H]1NC(=O)[C@@H]2CCCN2C(=O)[C@H](Cc2ccccc2)N(C)C(=O)[C@H](Cc2ccccc2)NC(=O)[C@H](C(C)C)N(C)C(=O)[C@@H]([C@@H](C)CC)OC(=O)[C@H]([C@H](C)CO)N(C)C(=O)[C@H](CC(C)C)NC(=O)[C@H](C(C)C)N(C)C1=O [listing 1 of 2 here]
IC50 [2]: 1090 nM | IC20 [2]: 360 nM | Pgp AbA/analogue ratio [4]: 2.1 | antifungal AbA/analogue ratio (Saccharomyces cerevisiae [5]): 0.06

CC[C@@H](C)[C@@H]1NC(=O)[C@@H]2CCCN2C(=O)[C@H](Cc2ccccc2)N(C)C(=O)[C@H](Cc2ccccc2)NC(=O)[C@H](C(C)C)N(C)C(=O)[C@@H]([C@@H](C)CC)OC(=O)[C@H]([C@H](C)CO)N(C)C(=O)[C@H](CC(C)C)NC(=O)[C@H](C(C)C)N(C)C1=O [listing 2 of 2 here]
MIC (Saccharomyces cerevisiae [3]): 6.3 µg/mL (≈ 5.72 µM)

CC[C@@H](C)[C@@H]1NC(=O)[C@@H]2CCCN2C(=O)[C@H]([C@H](O)c2ccccc2)N(C)C(=O)[C@H](Cc2ccccc2)NC(=O)[C@H](C(C)C)N(C)C(=O)[C@@H]([C@@H](C)CC)OC(=O)[C@H](C(C)(C)O)N(C)C(=O)[C@H](CC(C)C)NC(=O)[C@H](C(C)C)N(C)C1=O [listing 1 of 2 here]
IC50 [2]: 2150 nM | IC20 [2]: 810 nM | Pgp AbA/analogue ratio [4]: 1 | antifungal AbA/analogue ratio (Saccharomyces cerevisiae [5]): 0.5

CC[C@@H](C)[C@@H]1NC(=O)[C@@H]2CCCN2C(=O)[C@H]([C@H](O)c2ccccc2)N(C)C(=O)[C@H](Cc2ccccc2)NC(=O)[C@H](C(C)C)N(C)C(=O)[C@@H]([C@@H](C)CC)OC(=O)[C@H](C(C)(C)O)N(C)C(=O)[C@H](CC(C)C)NC(=O)[C@H](C(C)C)N(C)C1=O [listing 2 of 2 here]
MIC (Saccharomyces cerevisiae [3]): 0.8 µg/mL (≈ 0.716 µM)

CC[C@@H](C)[C@@H]1NC(=O)[C@@H]2CCCN2C(=O)[C@H](Cc2ccccc2)N(C)C(=O)[C@H](Cc2ccccc2)NC(=O)[C@H](C(C)C)N(C)C(=O)[C@@H]([C@@H](C)CC)OC(=O)[C@H](C(C)(C)O)N(C)C(=O)[C@H](CC(C)C)NC(=O)[C@H](C(C)C)NC1=O [listing 1 of 2 here]
IC50 [2]: 7550 nM | IC20 [2]: 2670 nM | Pgp AbA/analogue ratio [4]: 0.3 | antifungal AbA/analogue ratio (Saccharomyces cerevisiae [5]): 0.25

CC[C@@H](C)[C@@H]1NC(=O)[C@@H]2CCCN2C(=O)[C@H](Cc2ccccc2)N(C)C(=O)[C@H](Cc2ccccc2)NC(=O)[C@H](C(C)C)N(C)C(=O)[C@@H]([C@@H](C)CC)OC(=O)[C@H](C(C)(C)O)N(C)C(=O)[C@H](CC(C)C)NC(=O)[C@H](C(C)C)NC1=O [listing 2 of 2 here]
MIC (Saccharomyces cerevisiae [3]): 1.6 µg/mL (≈ 1.47 µM)
